Measurements reported in ChEMBL document CHEMBL1138290 (J Med Chem, 2007).
Each block holds one compound with its values, some of them ahead of it.

What was measured:
K562 = assay: Antiproliferative activity against human K562 cells after 48 hrs; assay type: functional, cell-based; details: K562, 48 h
How it was run: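 Growth of K562 cells measured by counting cells with a hemocytometer after 48 h (2 days) of drug treatment. IC50 is the mean of at least three independent determinations.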

Tubulin = Tubulin (Sus scrofa, UniProt P02554+P02550); assay: Inhibition of porcine brain tubulin polymerization
[1] = Antiproliferative activity against rat L12 cells after 48 hrs by XTT assay; assay type: functional, cell-based
[2] = Antiproliferative activity against rat multidrug-resistant L12 cells after 48 hrs by XTT assay; assay type: functional, cell-based; details: L1.2, 48 h
How it was run: (§1)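 XTT proliferation assay with 48 h incubation with test compound. Each experiment run at least in duplicate (n = 2). IC50 calculated by nonlinear regression of dose-response curves.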

L1210 = assay: Antiproliferative activity against mouse vincristine-resistant L1210 cells after 48 hrs by XTT assay; assay type: functional, cell-based; details: L1210, 48 h; how it was run: as §1
[3] = Cytotoxicity against human KB/HeLa cells after 48 hrs by XTT assay; assay type: functional, cell-based; how it was run: as §1
RKO = assay: Cytotoxicity against human RKO cells with ectopic-inducible expression of p27kip1 after 48 hrs by XTT assay; assay type: functional, cell-based; how it was run: as §1
P388 [4] = assay: Antiproliferative activity against mouse P388 cells after 48 hrs by XTT assay; assay type: functional, cell-based; details: P388, 48 h; how it was run: as §1
P388 [5] = assay: Antiproliferative activity against mouse adriamycin-resistant P388 cells after 48 hrs by XTT assay; assay type: functional, cell-based; details: P388, 48 h; how it was run: as §1
[6] = Cell cycle arrest in KB/HeLa cells assessed as accumulation at G2/M phase after 24 hrs by flow cytometric analysis; assay type: functional, cell-based; details: Homo sapiens
How it was run: (§2)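 Subconfluent KB/HeLa cells exposed to a range of compound concentrations for 24 h. Cell cycle phase distribution determined by flow cytometry. Experiments run at least in duplicate (n = 2).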

[7] = Cell cycle arrest in KB/HeLa cells assessed as accumulation at S phase at 3.16 nM after 24 hrs by flow cytometric analysis; assay type: functional, cell-based; details: Homo sapiens; how it was run: as §2
[8] = Cell cycle arrest in KB/HeLa cells assessed as accumulation at S phase at 1 nM after 24 hrs by flow cytometric analysis; assay type: functional, cell-based; details: Homo sapiens; how it was run: as §2
[9] = Cell cycle arrest in KB/HeLa cells assessed as accumulation at S phase at 10 nM after 24 hrs by flow cytometric analysis; assay type: functional, cell-based; details: Homo sapiens; how it was run: as §2
[10] = Cell cycle arrest in KB/HeLa cells assessed as accumulation at S phase at 31.6 nM after 24 hrs by flow cytometric analysis; assay type: functional, cell-based; details: Homo sapiens; how it was run: as §2
[11] = Cell cycle arrest in KB/HeLa cells assessed as accumulation at S phase at 100 nM after 24 hrs by flow cytometric analysis; assay type: functional, cell-based; details: Homo sapiens; how it was run: as §2
[12] = Cell cycle arrest in KB/HeLa cells assessed as accumulation at S phase at 316 nM after 24 hrs by flow cytometric analysis; assay type: functional, cell-based; details: Homo sapiens; how it was run: as §2
[13] = Cell cycle arrest in KB/HeLa cells assessed as accumulation at G2M phase at 1 nM after 24 hrs by flow cytometric analysis; assay type: functional, cell-based; details: Homo sapiens; how it was run: as §2
[14] = Cell cycle arrest in KB/HeLa cells assessed as accumulation at G2M phase at 3.16 nM after 24 hrs by flow cytometric analysis; assay type: functional, cell-based; details: Homo sapiens
[15] = Cell cycle arrest in KB/HeLa cells assessed as accumulation at G2M phase at 10 nM after 24 hrs by flow cytometric analysis; assay type: functional, cell-based; details: Homo sapiens; how it was run: as §2
[16] = Cell cycle arrest in KB/HeLa cells assessed as accumulation at G2M phase at 31.6 nM after 24 hrs by flow cytometric analysis; assay type: functional, cell-based; details: Homo sapiens; how it was run: as §2
[17] = Cell cycle arrest in KB/HeLa cells assessed as accumulation at G2M phase at 100 nM after 24 hrs by flow cytometric analysis; assay type: functional, cell-based; details: Homo sapiens; how it was run: as §2
[18] = Cell cycle arrest in KB/HeLa cells assessed as accumulation at G2M phase at 316 nM after 24 hrs by flow cytometric analysis; assay type: functional, cell-based; details: Homo sapiens; how it was run: as §2
[19] = Cell cycle arrest in KB/HeLa cells assessed as accumulation at G1 phase at 1 nM after 24 hrs by flow cytometric analysis; assay type: functional, cell-based; details: Homo sapiens; how it was run: as §2
[20] = Cell cycle arrest in KB/HeLa cells assessed as accumulation at G1 phase at 3.16 nM after 24 hrs by flow cytometric analysis; assay type: functional, cell-based; details: Homo sapiens; how it was run: as §2
[21] = Cell cycle arrest in KB/HeLa cells assessed as accumulation at G1 phase at 10 nM after 24 hrs by flow cytometric analysis; assay type: functional, cell-based; details: Homo sapiens; how it was run: as §2
[22] = Cell cycle arrest in KB/HeLa cells assessed as accumulation at G1 phase at 31.6 nM after 24 hrs by flow cytometric analysis; assay type: functional, cell-based; details: Homo sapiens; how it was run: as §2
[23] = Cell cycle arrest in KB/HeLa cells assessed as accumulation at G1 phase at 100 nM after 24 hrs by flow cytometric analysis; assay type: functional, cell-based; details: Homo sapiens; how it was run: as §2
[24] = Cell cycle arrest in KB/HeLa cells assessed as accumulation at G1 phase at 316 nM after 24 hrs by flow cytometric analysis; assay type: functional, cell-based; details: Homo sapiens; how it was run: as §2

Compound: COc1ccc(S(=O)(=O)Oc2c3cccc(Cl)c3cc3c(Cl)cccc23)cc1
- IC50 (K562): 1700 nM
- IC50 (Tubulin): > 10000 nM

Compound: O=[N+]([O-])c1ccc(S(=O)(=O)Oc2c3ccccc3cc3sccc23)cc1
- IC50 (K562): 2300 nM
- IC50 (Tubulin): > 14000 nM

Compound: CC[C@]1(O)C[C@@H]2CN(CCc3c([nH]c4ccccc34)[C@@](C(=O)OC)(c3cc4c(cc3OC)N(C)[C@H]3[C@@](O)(C(N)=O)[C@H](O)[C@]5(CC)C=CCN6CC[C@]43[C@@H]65)C2)C1 [VINDESINE]
- IC50 [1]: 1 nM
- IC50 [2]: 260 nM
- IC50 (L1210): > 5000 nM

Compound: COC(=O)Nc1nc2cc(C(=O)c3cccs3)ccc2[nH]1 [NOCODAZOLE]
- IC50 [3]: 140 nM
- IC50 (RKO): > 14000 nM
- IC50 [1]: 300 nM
- IC50 [2]: 50 nM
- IC50 (P388 [4]): 70 nM
- IC50 (P388 [5]): 50 nM
- EC50 [6]: 91 nM
- Activity [7]: 24.8%
- Activity [8]: 23.6%
- Activity [9]: 25.7%
- Activity [10]: 25.7%
- Activity [11]: 26.1%
- Activity [12]: 6%
- Activity [13]: 11.1%
- Activity [14]: 10.6%
- Activity [15]: 10%
- Activity [16]: 9.9%
- Activity [17]: 51.4%
- Activity [18]: 93.2%
- Activity [19]: 65.2%
- Activity [20]: 64.6%
- Activity [21]: 64.2%
- Activity [22]: 64.4%
- Activity [23]: 22.3%
- Activity [24]: 0.9%

Compound: COc1ccc(S(=O)(=O)Oc2c3c(Cl)cccc3cc3cccc(Cl)c23)cc1
- IC50 (K562): 10000 nM
- IC50 (Tubulin): > 10000 nM

Compound: COc1ccc(C=C2c3ccccc3C(=O)c3ccccc32)cc1O
- EC50 [6]: 200 nM

Continued by falling IC50 (K562), values first:

- IC50 (K562): 830 nM
- IC50 (Tubulin): > 10000 nM
Compound: COc1ccc(S(=O)(=O)Oc2c3c(nc4ccccc24)CCCC3)cc1

- IC50 (K562): 800 nM
- IC50 (Tubulin): > 14000 nM
Compound: O=S(=O)(Oc1c2ccccc2cc2sccc12)c1ccccc1

- IC50 (K562): 440 nM
- IC50 (Tubulin): 1050 nM
Compound: Cc1ccc(S(=O)(=O)Oc2c3ccccc3cc3sccc23)cc1

- IC50 (K562): 250 nM
- IC50 (Tubulin): 290 nM
Compound: COc1cccc(S(=O)(=O)Oc2c3ccccc3cc3sccc23)c1

- IC50 (K562): 170 nM
- IC50 (Tubulin): 1270 nM
Compound: COc1ccc(S(=O)(=O)Oc2c3ccccc3cc3sccc23)cc1OC

- IC50 (K562): 130 nM
- IC50 (Tubulin): 710 nM
Compound: Nc1ccc(S(=O)(=O)Oc2c3ccccc3cc3sccc23)cc1
